# Key:
# Renin = biological target: T1, Renin (Homo sapiens, UniProt P00797); assay: Inhibitory concentration against human plasma renin at pH 7.4; type: cell-free
# T1 sequence (P00797 whole entry): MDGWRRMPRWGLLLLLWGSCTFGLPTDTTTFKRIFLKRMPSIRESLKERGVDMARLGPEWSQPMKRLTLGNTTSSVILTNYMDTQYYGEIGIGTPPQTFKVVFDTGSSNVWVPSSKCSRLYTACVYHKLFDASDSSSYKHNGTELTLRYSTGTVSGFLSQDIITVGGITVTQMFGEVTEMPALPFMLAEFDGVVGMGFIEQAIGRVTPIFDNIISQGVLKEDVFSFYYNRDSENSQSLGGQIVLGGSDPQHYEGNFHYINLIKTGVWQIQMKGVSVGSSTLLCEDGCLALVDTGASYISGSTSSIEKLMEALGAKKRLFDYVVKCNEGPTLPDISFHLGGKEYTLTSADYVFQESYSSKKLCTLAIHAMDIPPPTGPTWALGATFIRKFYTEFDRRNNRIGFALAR
# [1] = Bioavailability in the systemic circulation after 10 minutes was determined after intraduodenal dose of 10 mg/kg in rat by HPLC method; type: ADME, organism-based; conditions: plasma (systemic circulation), read-out: Plasma level
# In short: (§1)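 Screening model in anesthetized rats given 10 mg/kg intraduodenally. Formulation was ethanol stock with 110 mol % HCl, diluted with aqueous hydroxypropyl methylcellulose to 25% ethanol. Systemic and portal blood drawn at 10 and 30 min in the same animals. Drug level (ng/mL) measured by HPLC or renin inhibition assay. Mean ± SEM, n = 3 unless noted.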
# [2] = Integrated area under the plasma drug level-time curve was determined in systemic circulation after intraduodenal dose of 10 mg/kg in rat; type: ADME, organism-based; design: dose 10 mg/kg, route intraduodenal
# In short: (§2)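 Intraduodenal 10 mg/kg to anesthetized rats or ferrets. Compound dissolved in ethanol with 110 mol % HCl, then diluted in aqueous hydroxypropyl methylcellulose to 25% ethanol (10 mg/mL). Plasma sampled id rat 15, 30, 60, 120 min; id ferret 5, 15, 30, 60, 120, 180 min. Drug measured by renin inhibition assay or HPLC. AUC in ng h/mL. Bioavailability is relative to iv 1.0 mg/kg (rat) or 0.3 mg/kg (ferret).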
# [3] = Bioavailability in the systemic circulation after 30 minutes was determined after intraduodenal dose of 10 mg/kg in rat by HPLC method; type: ADME, organism-based; conditions: plasma (systemic circulation), read-out: Plasma level; in short: as §1
# [4] = Bioavailability in the portal circulation after 30 minutes was determined after intraduodenal dose of 10 mg/kg in rat by HPLC method; type: ADME, organism-based; conditions: plasma (portal circulation), read-out: Plasma level; in short: as §1
# [5] = Bioavailability in rat (dose 10 mg/kg i.d.); type: ADME, organism-based; conditions: in vivo; in short: as §2
# [6] = Bioavailability in the portal circulation after 10 minutes was determined after intraduodenal dose of 10 mg/kg in rat by HPLC method; type: ADME, organism-based; conditions: plasma (portal circulation), read-out: Plasma level; in short: as §1
# [7] = Bioavailability in ferret (dose 10 mg/kg i.d.); type: ADME, organism-based, Mustela putorius furo; conditions: in vivo; in short: as §2
# [8] = Peak concentration was determined in systemic circulation after intraduodenal dose of 10 mg/kg in rat; type: ADME, organism-based; design: dose 10 mg/kg, route intraduodenal; conditions: in vivo, read-out: Activity; in short: as §2
# [9] = Partition coefficient in the octanol/water phase at pH 7.4; type: physicochemical
# In short: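 log P measured by octanol/water partition at pH 7.4.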
# [10] = Integrated area under the plasma drug level-time curve was determined in systemic circulation after intraduodenal dose of 10 mg/kg in ferret; type: ADME, organism-based, Mustela putorius furo; design: dose 10 mg/kg, route intraduodenal; in short: as §2
# [11] = Peak concentration was determined in systemic circulation after intraduodenal dose of 10 mg/kg in ferret; type: ADME, organism-based, Mustela putorius furo; design: dose 10 mg/kg, route intraduodenal; conditions: in vivo, read-out: Activity; in short: as §2
# [12] = Solubility at pH 7.4; type: physicochemical; conditions: buffer
# [13] = Bioavailability in the portal circulation after 10 minutes was determined after intraduodenal dose of 10 mg/kg in rat by renin inhibition assay; type: ADME, organism-based; conditions: plasma (portal circulation), read-out: Plasma level; in short: as §1
# [14] = Bioavailability in the systemic circulation after 10 minutes was determined after intraduodenal dose of 10 mg/kg in rat by renin inhibition assay; type: ADME, organism-based; conditions: plasma (systemic circulation), read-out: Plasma level; in short: as §1
# [15] = Bioavailability in the systemic circulation after 30 minutes was determined after intraduodenal dose of 10 mg/kg in rat by renin inhibition assay; type: ADME, organism-based; conditions: plasma (systemic circulation), read-out: Plasma level; in short: as §1
# [16] = Bioavailability in the portal circulation after 30 minutes was determined after intraduodenal dose of 10 mg/kg in rat by renin inhibition assay; type: ADME, organism-based; conditions: plasma (portal circulation), read-out: Plasma level; in short: as §1
# [17] = Bioavailability in the systemic circulation after 10 minutes was determined after intraduodenal dose of 15 mg/kg in rat by renin inhibition assay; type: ADME, organism-based; conditions: plasma (systemic circulation), read-out: Plasma level
# [18] = Integrated area under the plasma drug level-time curve was determined in systemic circulation after intraduodenal dose of 10 mg/kg in monkey; type: ADME, organism-based; design: dose 10 mg/kg, route intraduodenal; conditions: simiiformes
# In short: (§3)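 Anesthetized, salt-depleted cynomolgus monkeys dosed intraduodenally at 10 mg/kg in HCl salt/ethanol–hydroxypropyl methylcellulose vehicle (25% ethanol). Systemic and portal plasma drug levels measured by renin inhibition assay. AUC in ng h/mL. Bioavailability compared against an iv dose of 0.3 mg/kg or 1.0 mg/kg, the latter taken from earlier work. Mean ± SEM.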
# [19] = Bioavailability was determined after intraduodenal dose of 10 mg/kg in monkey (compared to 1 mg/kg intravenous dose); type: ADME, organism-based; conditions: simiiformes, in vivo, read-out: Bioavailabiility; in short: as §3
# [20] = Peak concentration was determined in systemic circulation after intraduodenal dose of 10 mg/kg in monkey; type: ADME, organism-based; design: dose 10 mg/kg, route intraduodenal; conditions: simiiformes, in vivo, read-out: Activity; in short: as §3
# [21] = Peak concentration was determined in portal circulation after intraduodenal dose of 10 mg/kg in monkey; type: ADME, organism-based; design: dose 10 mg/kg, route intraduodenal; conditions: simiiformes, in vivo, read-out: Activity; in short: as §3
# [22] = Integrated area under the plasma drug level-time curve was determined in portal circulation after intraduodenal dose of 10 mg/kg in monkey; type: ADME, organism-based; design: dose 10 mg/kg, route intraduodenal; conditions: simiiformes; in short: as §3
# [23] = Hypotension peak is percentage change from predose baseline pressure observed after intraduodenal dose of 10 mg/kg in monkey; type: ADME, organism-based; design: dose 10 mg/kg, route intraduodenal; conditions: simiiformes, in vivo, other
# In short: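 Anesthetized, salt-depleted cynomolgus monkeys given 10 mg/kg intraduodenally. Mean arterial pressure followed for up to 5 h. Peak fall expressed as % change from predose baseline. Difference from baseline significant if P < 0.05. Mean ± SEM.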
IC50 (Renin) [nM],concentration at 10 min [1] [ng/mL],concentration at 0.5 h [3] [ng/mL],concentration at 0.5 h [4] [ng/mL],concentration at 10 min [6] [ng/mL],logD [9],solubility [12] [µg/mL],SMILES,further results
33,–,–,–,–,–,–,CC(C)C[C@H](O)[C@H](O)[C@H](CC1CCCCC1)NC(=O)[C@H](Cc1cscn1)NC(=O)[C@@H](CC(=O)N(C)CCc1c[nH]c2ccccc12)Cc1ccccc1,–
1.6,220,300,4500,2200,> 4.2,14,CC(C)C[C@H](O)[C@H](O)[C@H](CC1CCCCC1)NC(=O)[C@H](Cn1cccn1)NC(=O)[C@@H](CC(=O)N(C)CCc1ccccn1)Cc1ccccc1,AUC [2]: 760 ng·h/mL; bioavailability [5]: 20%; bioavailability [7]: 35%; Cmax [8]: 460 ng/mL; AUC [10]: 870 ng·h/mL; Cmax [11]: 400 ng/mL
1.8,–,–,–,–,> 4.5,–,CC(C)C[C@H](O)[C@H](O)[C@H](CC1CCCCC1)NC(=O)[C@H](Cc1cscn1)NC(=O)[C@H](Cc1ccccc1)CS(=O)(=O)N(C)CCc1ccccn1,–
0.72,140,230,2300,1900,> 4.2,44,CC(C)C[C@H](O)[C@H](O)[C@H](CC1CCCCC1)NC(=O)[C@H](Cc1cscn1)NC(=O)[C@@H](CC(=O)N(C)CCn1cccn1)Cc1ccccc1,–
4.1,33,33,600,930,–,–,COCCN(C)C(=O)C[C@@H](Cc1ccccc1)C(=O)N[C@@H](Cc1cscn1)C(=O)N[C@@H](CC1CCCCC1)[C@@H](O)[C@@H](O)CC(C)C,–
8.5,–,–,–,–,3.58,–,CC(C)C[C@H](O)[C@H](O)[C@H](CC1CCCCC1)NC(=O)[C@H](Cc1cscn1)NC(=O)[C@@H](CC(=O)N(C)CCN1CCN(C)CC1)Cc1ccccc1,concentration at 10 min [13]: 580 ng/mL; concentration at 10 min [14]: 80 ng/mL; concentration at 0.5 h [15]: 74 ng/mL; concentration at 0.5 h [16]: 590 ng/mL
14,–,–,–,–,–,–,CC(C)C[C@H](O)[C@H](O)[C@H](CC1CCCCC1)NC(=O)[C@H](Cn1ccnc1)NC(=O)[C@@H](CC(=O)N(C)CCc1ccccn1)Cc1ccccc1,–
3,–,190,–,–,> 4.2,12,CC(C)C[C@H](O)[C@H](O)[C@H](CC1CCCCC1)NC(=O)[C@H](Cc1cscn1)NC(=O)[C@@H](CC(=O)N(C)CCc1ccncc1)Cc1ccccc1,–
–,–,–,–,–,4.57,–,CC(C)C[C@H](O)[C@H](O)[C@H](CC1CCCCC1)NC(=O)[C@H](Cc1cscn1)NC(=O)[C@H](Cc1ccccc1)CS(=O)(=O)N1CCN(C)CC1 [ZANKIREN],concentration at 10 min [17]: 280 ng/mL; AUC [2]: 620 ng·h/mL; AUC [18]: 340 ng·h/mL; bioavailability [5]: 23%; bioavailability [19]: 5.1%; Cmax [20]: 130 ng/mL; bioavailability [7]: 82%; Cmax [21]: 2400 ng/mL; Cmax [8]: 470 ng/mL; AUC [10]: 1500 ng·h/mL; AUC [22]: 3800 ng·h/mL; Cmax [11]: 940 ng/mL; concentration at 0.5 h [15]: 440 ng/mL; Change [23]: 37%
